Measurements reported in ChEMBL document CHEMBL2413060, “Synthesis, biological evaluation and molecular docking studies of some pyrimidine derivatives” (2013).
Values after ≈ are worked out from the molar mass of the structure shown.

Key:
Type in all cases: functional
[1] = system: Pseudomonas aeruginosa; test: Antibacterial activity against Pseudomonas aeruginosa ATCC 9027 after 24 hrs by two-fold serial dilution method relative to ofloxacin
[2] = system: Shigella flexneri; test: Antibacterial activity against Shigella flexneri ATCC 15391 after 24 hrs by two-fold serial dilution method relative to ofloxacin
[3] = system: Shigella flexneri; test: Antibacterial activity against Shigella flexneri ATCC 15391 after 24 hrs by two-fold serial dilution method; conditions: ATCC 15391, 24 h
In short: (§1)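 Two-fold serial broth dilution in sterile nutrient broth at 500, 250, 125, 62.5, 31.25, 15.63, 7.82 and 3.91 µg/ml, with dimethylformamide ≤2.5%. Organisms were pre-grown 24 h in broth, and 0.1 ml inoculum was added per 5 ml tube. Tubes were incubated at 37°C, 24 h for bacteria and 48 h for fungi. MIC was taken as the lowest concentration giving no turbidity.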

[4] = system: Candida albicans; test: Antifungal activity against Candida albicans ATCC 2091 assessed as diameter of inhibition zone at 1 mg/ml after 48 hrs by cup diffusion method (reference value: 22 mm); conditions: ATCC 2091, 48 h, read-out: DIZ
[5] = system: Shigella flexneri; test: Antibacterial activity against Shigella flexneri ATCC 15391 assessed as diameter of inhibition zone at 1 mg/ml after 24 hrs by cup diffusion method (reference value: 17 mm); conditions: ATCC 15391, 24 h, read-out: DIZ
[6] = system: Staphylococcus aureus; test: Antibacterial activity against Staphylococcus aureus ATCC 6538P assessed as diameter of inhibition zone at 1 mg/ml after 24 hrs by cup diffusion method (reference value: 15 mm); conditions: read-out: DIZ
[7] = system: Pseudomonas aeruginosa; test: Antibacterial activity against Pseudomonas aeruginosa ATCC 9027 assessed as diameter of inhibition zone at 1 mg/ml after 24 hrs by cup diffusion method (reference value: 16 mm); conditions: ATCC 9027, 24 h, read-out: DIZ
[8] = system: NCI/ADR-RES; test: Cytotoxicity against human NCI/ADR-RES cells assessed as growth inhibition at 10 uM; conditions: read-out: GI
In short: (§2)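 Single-dose screen on human tumour cell lines. Growth of treated cells is expressed as percent of untreated growth, plotted as a mean graph, and reported as percent growth inhibition.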

[9] = system: Malme-3M; test: Cytotoxicity against human MALME-3M cells assessed as growth inhibition at 10 uM; conditions: read-out: GI
[10] = system: NCI-H23; test: Cytotoxicity against human NCI-H23 cells assessed as growth inhibition at 10 uM; conditions: read-out: GI; in short: as §2
[11] = system: HOP-92; test: Cytotoxicity against human HOP92 cells assessed as growth inhibition at 10 uM; conditions: read-out: GI
[12] = system: SR; test: Cytotoxicity against human SR cells assessed as growth inhibition at 10 uM; conditions: read-out: GI; in short: as §2
[13] = system: SNB-75; test: Cytotoxicity against human SNB75 cells assessed as growth inhibition at 10 uM; conditions: read-out: GI; in short: as §2
[14] = system: OVCAR-8; test: Cytotoxicity against human OVCAR8 cells assessed as growth inhibition at 10 uM; conditions: read-out: GI; in short: as §2
[15] = system: UACC-257; test: Cytotoxicity against human UACC257 cells assessed as growth inhibition at 10 uM; conditions: read-out: GI
In short: (§3)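 Single-dose screen in a sixty-cell human tumour line panel; percent growth of treated cells relative to untreated was read and reported as percentage growth inhibition, shown as a mean graph. Compounds meeting the threshold inhibition criteria went on to five-dose testing.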

[16] = system: Pseudomonas aeruginosa; test: Antibacterial activity against Pseudomonas aeruginosa ATCC 9027 after 24 hrs by two-fold serial dilution method; conditions: ATCC 9027, 24 h; in short: as §1
[17] = system: T47D; test: Cytotoxicity against human T47D cells assessed as growth inhibition at 10 uM; conditions: read-out: GI; in short: as §2
[18] = system: BT-549; test: Cytotoxicity against human BT549 cells assessed as growth inhibition at 10 uM; conditions: read-out: GI
[19] = system: Hs-578T; test: Cytotoxicity against human Hs578T cells assessed as growth inhibition at 10 uM; conditions: read-out: GI
[20] = system: PC-3; test: Cytotoxicity against human PC3 cells assessed as growth inhibition at 10 uM; conditions: read-out: GI; in short: as §2
[21] = system: MCF7; test: Cytotoxicity against human MCF7 cells assessed as growth inhibition at 10 uM; conditions: read-out: GI; in short: as §2
[22] = system: TK-10; test: Cytotoxicity against human TK10 cells assessed as growth inhibition at 10 uM; conditions: read-out: GI; in short: as §3
[23] = system: A498; test: Cytotoxicity against human A498 cells assessed as growth inhibition at 10 uM; conditions: read-out: GI
[24] = system: IGROV-1; test: Cytotoxicity against human IGROV1 cells assessed as growth inhibition at 10 uM; conditions: read-out: GI
[25] = system: UACC-62; test: Cytotoxicity against human UACC62 cells assessed as growth inhibition at 10 uM; conditions: read-out: GI; in short: as §3
[26] = system: SK-MEL-2; test: Cytotoxicity against human SK-MEL-2 cells assessed as growth inhibition at 10 uM; conditions: read-out: GI; in short: as §2
[27] = system: SF-295; test: Cytotoxicity against human SF295 cells assessed as growth inhibition at 10 uM; conditions: read-out: GI; in short: as §2
[28] = system: NCI-H522; test: Cytotoxicity against human NCI-H522 cells assessed as growth inhibition at 10 uM; conditions: read-out: GI; in short: as §2
[29] = system: HOP-62; test: Cytotoxicity against human HOP62 cells assessed as growth inhibition at 10 uM; conditions: read-out: GI
[30] = Cytotoxicity against human EKVX cells assessed as growth inhibition at 10 uM; conditions: read-out: GI
[31] = system: RPMI-8226; test: Cytotoxicity against human RPMI8226 cells assessed as growth inhibition at 10 uM; conditions: read-out: GI; in short: as §2
[32] = system: K562; test: Cytotoxicity against human K562 cells assessed as growth inhibition at 10 uM; conditions: read-out: GI
[33] = system: RXF 393; test: Cytotoxicity against human RXF393 cells assessed as growth inhibition at 10 uM; conditions: read-out: GI; in short: as §2

SMILES | Activity [2] [%] | MIC [3] [µg/mL] | zone of inhibition at 1000 µg/mL [4] [mm] | zone of inhibition at 1000 µg/mL [5] [mm] | zone of inhibition at 1000 µg/mL [6] [mm] | zone of inhibition at 1000 µg/mL [7] [mm] | inhibition of growth at 10 µM [8] [%] | inhibition of growth at 10 µM [9] [%] | inhibition of growth at 10 µM [10] [%] | inhibition of growth at 10 µM [11] [%] | inhibition of growth at 10 µM [12] [%] | inhibition of growth at 10 µM [13] [%] | inhibition of growth at 10 µM [24] [%] | other results
N#Cc1c(N2CCCCC2)nc(=S)[nH]c1-c1ccccc1 | 60 | 125 (≈ 422 µM) | 22 | 20 | 15 | 16 | 75.8 | 48.7 | 81.2 | 44.5 | 44.6 |  |  | Activity [1]: 60%
N#Cc1c(-c2ccco2)[nH]c(=S)[nH]c1=O | 60 | 125 (≈ 570 µM) | 22 | 21 | 15 | 16 | 74.2 | 55.6 | 78.6 |  |  | 42.8 |  | 
Cn1c(N2CCOCC2)nc(-c2ccco2)c(C#N)c1=O |  |  | 22 | 17 | 15 | 17 |  |  |  |  |  |  |  | inhibition of growth at 10 µM [14]: 47.1%; inhibition of growth at 10 µM [15]: 69.8%
N#Cc1c(N2CCOCC2)nc(=S)[nH]c1-c1ccccc1 |  |  | 22 | 17 | 15 | 18 |  | 104 |  | 107 | 46.9 | 84.9 | 70.9 | MIC [16]: 125 µg/mL (≈ 419 µM); inhibition of growth at 10 µM [17]: 62.7%; inhibition of growth at 10 µM [18]: 42.3%; inhibition of growth at 10 µM [19]: 73.2%; inhibition of growth at 10 µM [20]: 53%; inhibition of growth at 10 µM [21]: 43.4%; inhibition of growth at 10 µM [22]: 42.4%; inhibition of growth at 10 µM [23]: 86.3%; inhibition of growth at 10 µM [25]: 56.4%; inhibition of growth at 10 µM [26]: 58.2%; inhibition of growth at 10 µM [27]: 45.5%; inhibition of growth at 10 µM [28]: 40.4%; inhibition of growth at 10 µM [29]: 48.7%; inhibition of growth at 10 µM [30]: 43.2%
Cn1c(N2CCOCC2)nc(-c2ccc([N+](=O)[O-])cc2)c(C#N)c1=O |  |  | 22 | 17 | 15 | 16 |  |  |  | 44.3 |  |  | 40.1 | inhibition of growth at 10 µM [31]: 39.7%; inhibition of growth at 10 µM [32]: 41.8%; inhibition of growth at 10 µM [33]: 47.7%
